In ChEMBL document CHEMBL1125111, “The synthesis and antibacterial activities of quinolones containing five- and six-membered heterocyclic substituents at the 7-position” (1990):
Values after ≈ are worked out from the molar mass of the structure shown.

Experiments:
Assay type in all cases: functional
Staphylococcus aureus [1] = assay: In vitro antibacterial activity against Staphylococcus aureus CMX 686B
In short: (§1)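 Agar dilution MIC: strains grown overnight in brain-heart infusion broth at 36 °C; test compound stock 2000 µg/mL serially diluted 2-fold into BHI agar for final 200 to 0.005 µg/mL; plates inoculated with about 10⁴ organisms, incubated 36 °C for 18 h. MIC (µg/mL) taken as lowest concentration giving no visible growth; ciprofloxacin run side by side as reference.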

Staphylococcus aureus [2] = assay: In vitro antibacterial activity against Staphylococcus aureus ATCC 6538P; in short: as §1
Streptococcus pyogenes = assay: In vitro antibacterial activity against Streptococcus pyogenes 930; in short: as §1
Pseudomonas aeruginosa [3] = assay: In vitro antibacterial activity against Pseudomonas aeruginosa K799/WT; in short: as §1
Streptococcus agalactiae = assay: In vitro antibacterial activity against Streptococcus agalactiae CMS 508; in short: as §1
Escherichia coli = assay: In vitro antibacterial activity against Escherichia coli Juhl; in short: as §1
Staphylococcus aureus [4] = assay: In vitro antibacterial activity against Staphylococcus aureus A5177; in short: as §1
Staphylococcus aureus [5] = assay: In vitro antibacterial activity against Staphylococcus aureus 45; in short: as §1
Klebsiella aerogenes = assay: In vitro antibacterial activity against Enterobacter aerogenes ATCC 13048; in short: as §1
Enterococcus faecium = assay: In vitro antibacterial activity against Streptococcus faecium ATCC 8043; in short: as §1
Streptococcus equinus = assay: In vitro antibacterial activity against Streptococcus bovis A5169; in short: as §1
Acinetobacter = assay: In vitro antibacterial activity against Acinetobacter CMX 669; in short: as §1
Pseudomonas aeruginosa [6] = assay: In vitro antibacterial activity against Pseudomonas aeruginosa 5007; in short: as §1
[7] = system: Staphylococcus epidermidis; assay: In vitro antibacterial activity against Staphylococcus epidermidis 3519; in short: as §1
Klebsiella pneumoniae = assay: In vitro antibacterial activity against Klebsiella pneumoniae 8045; in short: as §1

CCn1cc(C(=O)O)c(=O)c2cc(F)c(C3=NCCO3)cc21
MIC (Staphylococcus aureus [1]): 12.5 µg/mL (≈ 41.1 µM) | MIC (Staphylococcus aureus [2]): 25 µg/mL (≈ 82.2 µM) | MIC (Streptococcus pyogenes): > 100 µg/mL | MIC (Pseudomonas aeruginosa [3]): > 100 µg/mL | MIC (Streptococcus agalactiae): > 100 µg/mL | MIC (Escherichia coli): 12.5 µg/mL (≈ 41.1 µM) | MIC (Staphylococcus aureus [4]): 25 µg/mL (≈ 82.2 µM) | MIC (Staphylococcus aureus [5]): 50 µg/mL (≈ 164 µM) | MIC (Klebsiella aerogenes): 12.5 µg/mL (≈ 41.1 µM) | MIC (Enterococcus faecium): > 100 µg/mL | MIC (Streptococcus equinus): > 100 µg/mL | MIC (Acinetobacter): 50 µg/mL (≈ 164 µM) | MIC (Pseudomonas aeruginosa [6]): > 100 µg/mL | MIC [7]: 50 µg/mL (≈ 164 µM) | MIC (Klebsiella pneumoniae): 6.2 µg/mL (≈ 20.4 µM)

CCn1cc(C(=O)O)c(=O)c2cc(F)c(-c3ccc(C)o3)cc21
MIC (Staphylococcus aureus [1]): 0.78 µg/mL (≈ 2.47 µM) | MIC (Staphylococcus aureus [2]): 1.56 µg/mL (≈ 4.95 µM) | MIC (Streptococcus pyogenes): 50 µg/mL (≈ 159 µM) | MIC (Pseudomonas aeruginosa [3]): > 100 µg/mL | MIC (Streptococcus agalactiae): 50 µg/mL (≈ 159 µM) | MIC (Escherichia coli): 12.5 µg/mL (≈ 39.6 µM) | MIC (Staphylococcus aureus [4]): 1.56 µg/mL (≈ 4.95 µM) | MIC (Staphylococcus aureus [5]): 1.56 µg/mL (≈ 4.95 µM) | MIC (Klebsiella aerogenes): 12.5 µg/mL (≈ 39.6 µM) | MIC (Enterococcus faecium): > 100 µg/mL | MIC (Streptococcus equinus): > 100 µg/mL | MIC (Acinetobacter): 25 µg/mL (≈ 79.3 µM) | MIC (Pseudomonas aeruginosa [6]): > 100 µg/mL | MIC [7]: 1.56 µg/mL (≈ 4.95 µM) | MIC (Klebsiella pneumoniae): 6.2 µg/mL (≈ 19.7 µM)

CCn1cc(C(=O)O)c(=O)c2cc(F)c(C3=NC(C)(C)CO3)cc21
MIC (Staphylococcus aureus [1]): 12.5 µg/mL (≈ 37.6 µM) | MIC (Staphylococcus aureus [2]): 25 µg/mL (≈ 75.2 µM) | MIC (Streptococcus pyogenes): > 100 µg/mL | MIC (Pseudomonas aeruginosa [3]): > 100 µg/mL | MIC (Streptococcus agalactiae): > 100 µg/mL | MIC (Escherichia coli): > 100 µg/mL | MIC (Staphylococcus aureus [4]): 25 µg/mL (≈ 75.2 µM) | MIC (Staphylococcus aureus [5]): 100 µg/mL (≈ 301 µM) | MIC (Klebsiella aerogenes): > 100 µg/mL | MIC (Enterococcus faecium): > 100 µg/mL | MIC (Streptococcus equinus): > 100 µg/mL | MIC (Acinetobacter): > 100 µg/mL | MIC (Pseudomonas aeruginosa [6]): > 100 µg/mL | MIC [7]: 50 µg/mL (≈ 150 µM) | MIC (Klebsiella pneumoniae): 100 µg/mL (≈ 301 µM)

CCn1cc(C(=O)O)c(=O)c2cc(F)c(-c3cocn3)cc21
MIC (Staphylococcus aureus [1]): 6.2 µg/mL (≈ 20.5 µM) | MIC (Staphylococcus aureus [2]): 6.2 µg/mL (≈ 20.5 µM) | MIC (Streptococcus pyogenes): > 100 µg/mL | MIC (Pseudomonas aeruginosa [3]): 100 µg/mL (≈ 331 µM) | MIC (Streptococcus agalactiae): > 100 µg/mL | MIC (Escherichia coli): 12.5 µg/mL (≈ 41.4 µM) | MIC (Staphylococcus aureus [4]): 12.5 µg/mL (≈ 41.4 µM) | MIC (Staphylococcus aureus [5]): 25 µg/mL (≈ 82.7 µM) | MIC (Klebsiella aerogenes): 12.5 µg/mL (≈ 41.4 µM) | MIC (Enterococcus faecium): > 100 µg/mL | MIC (Streptococcus equinus): > 100 µg/mL | MIC (Acinetobacter): 50 µg/mL (≈ 165 µM) | MIC (Pseudomonas aeruginosa [6]): > 100 µg/mL | MIC [7]: 12.5 µg/mL (≈ 41.4 µM) | MIC (Klebsiella pneumoniae): 6.2 µg/mL (≈ 20.5 µM)

CCn1cc(C(=O)O)c(=O)c2cc(F)c(-c3c[nH]cn3)cc21.Cl
MIC (Staphylococcus aureus [1]): 12.5 µg/mL | MIC (Staphylococcus aureus [2]): 12.5 µg/mL | MIC (Streptococcus pyogenes): 50 µg/mL | MIC (Pseudomonas aeruginosa [3]): > 100 µg/mL | MIC (Streptococcus agalactiae): 50 µg/mL | MIC (Escherichia coli): 25 µg/mL | MIC (Staphylococcus aureus [4]): 25 µg/mL | MIC (Staphylococcus aureus [5]): 50 µg/mL | MIC (Klebsiella aerogenes): 50 µg/mL | MIC (Enterococcus faecium): > 100 µg/mL | MIC (Streptococcus equinus): > 100 µg/mL | MIC (Acinetobacter): > 100 µg/mL | MIC (Pseudomonas aeruginosa [6]): > 100 µg/mL | MIC [7]: 50 µg/mL | MIC (Klebsiella pneumoniae): 12.5 µg/mL

O=C(O)c1cn(C2CC2)c2cc(N3CCNCC3)c(F)cc2c1=O [CIPROFLOXACIN]
MIC (Staphylococcus aureus [1]): 0.2 µg/mL (≈ 0.604 µM) | MIC (Staphylococcus aureus [2]): 0.1 µg/mL (≈ 0.302 µM) | MIC (Streptococcus pyogenes): 0.39 µg/mL (≈ 1.18 µM) | MIC (Pseudomonas aeruginosa [3]): 0.2 µg/mL (≈ 0.604 µM) | MIC (Streptococcus agalactiae): 0.39 µg/mL (≈ 1.18 µM) | MIC (Staphylococcus aureus [4]): 0.39 µg/mL (≈ 1.18 µM) | MIC (Staphylococcus aureus [5]): 1.56 µg/mL (≈ 4.71 µM) | MIC (Klebsiella aerogenes): 0.05 µg/mL (≈ 0.151 µM) | MIC (Enterococcus faecium): 0.39 µg/mL (≈ 1.18 µM) | MIC (Streptococcus equinus): 1.56 µg/mL (≈ 4.71 µM) | MIC (Acinetobacter): 0.78 µg/mL (≈ 2.35 µM) | MIC (Pseudomonas aeruginosa [6]): 0.2 µg/mL (≈ 0.604 µM) | MIC [7]: 0.39 µg/mL (≈ 1.18 µM) | MIC (Klebsiella pneumoniae): 0.02 µg/mL (≈ 0.0604 µM)
